In this test the target is T1, Renin (Homo sapiens, UniProt P00797).
T1 sequence (P00797 whole entry): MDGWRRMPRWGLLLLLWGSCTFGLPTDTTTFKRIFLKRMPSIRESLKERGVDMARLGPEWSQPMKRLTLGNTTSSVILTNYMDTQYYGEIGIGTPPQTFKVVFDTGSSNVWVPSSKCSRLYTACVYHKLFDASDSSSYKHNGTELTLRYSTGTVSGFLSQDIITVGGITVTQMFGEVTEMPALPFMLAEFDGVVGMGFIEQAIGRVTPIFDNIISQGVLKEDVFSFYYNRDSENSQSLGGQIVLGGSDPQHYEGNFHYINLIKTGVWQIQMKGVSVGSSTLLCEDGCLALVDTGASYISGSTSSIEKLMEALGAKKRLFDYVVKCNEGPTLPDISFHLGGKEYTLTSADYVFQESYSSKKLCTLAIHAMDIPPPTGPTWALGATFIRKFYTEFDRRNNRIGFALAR
In words: Compound was evaluated for the inhibition of human plasma renin at pH 7.4. It counts as cell-free. In short, it runs like this:
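Human plasma renin activity measured by radioimmunoassay of generated angiotensin I, run in phosphate buffer at pH 7.4 and 37 °C. IC50 is the mean of three determinations.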

We go through 10 compounds from ChEMBL document CHEMBL1125389, “Synthesis and use of 3-amino-4-phenyl-2-piperidones and 4-amino-2-benzazepin-3-ones as conformationally restricted phenylalanine isosteres in renin inhibitors” (J Med Chem, 1992).

For orientation: IC50 means the midpoint of a concentration-inhibition curve. Lower therefore signals higher potency.

In turn, `CCCCNC(=O)[C@@H](C[C@H](O)[C@H](CC1CCCCC1)NC(=O)[C@H](CCCC)N1Cc2ccccc2C[C@H](NC(C)=O)C1=O)C(C)C` gave an IC50 of 210 nM.

With `CCCCNC(=O)[C@@H](C[C@H](O)[C@H](CC1CCCCC1)NC(=O)[C@H](CCCC)NC(=O)C(Cc1ccccc1)NC(=O)OC(C)(C)C)C(C)C` (stereo not given in full), inhibition was half-maximal at 2.1 nM (IC50).

As for `CCCCNC(=O)[C@@H](C[C@H](O)[C@H](CC1CCCCC1)NC(=O)[C@H](CCCC)NC(=O)C(Cc1ccccc1)NC(C)=O)C(C)C` (stereo not given in full), the IC50 is 0.84 nM.

Consider `CCCCNC(=O)[C@@H](C[C@H](O)[C@H](CC1CCCCC1)NC(=O)[C@H](CCCC)N1CC[C@@H](c2ccccc2)[C@H](NC(=O)OC(C)(C)C)C1=O)C(C)C`, for which the IC50 was found to be 5910 nM.

Turning to `CCCCNC(=O)[C@@H](C[C@H](O)[C@H](CC1CCCCC1)NC(=O)[C@H](CCCC)N1CC[C@H](c2ccccc2)[C@H](NC(C)=O)C1=O)C(C)C`, inhibition was half-maximal at 21 nM (IC50).

As to `CCCCNC(=O)[C@@H](C[C@H](O)[C@H](CC1CCCCC1)NC(=O)[C@H](CCCC)NC(=O)C(Cc1ccccc1)N1C(=O)c2ccccc2C1=O)C(C)C` (stereo not given in full), the IC50 was 87 nM.

Turning to `CCCCNC(=O)[C@@H](C[C@H](O)[C@H](CC1CCCCC1)NC(=O)[C@H](CCCC)N1Cc2ccccc2C[C@H](N)C1=O)C(C)C`, the IC50 is 2040 nM. This IC50 lies about 23-fold higher than the previous one.

Consider `CCCCNC(=O)[C@@H](C[C@H](O)[C@H](CC1CCCCC1)NC(=O)[C@H](CCCC)N1Cc2ccccc2C[C@H](NC(=O)OC(C)(C)C)C1=O)C(C)C`, for which the IC50 came to 1730 nM.

The compound `CCCCNC(=O)[C@@H](C[C@H](O)[C@H](CC1CCCCC1)NC(=O)[C@H](CCCC)N1CC[C@H](c2ccccc2)[C@H](NC(=O)OC(C)(C)C)C1=O)C(C)C` returned an IC50 of 134 nM.

With `CCCCNC(=O)[C@@H](C[C@H](O)[C@H](CC1CCCCC1)NC(=O)[C@H](CCCC)N1Cc2ccccc2C[C@H](N2C(=O)c3ccccc3C2=O)C1=O)C(C)C`, the IC50 is greater than 20000 nM.
